The subject of data set [1] is MCF7. The experiment in a line: Cytotoxicity against human MCF7 cells after 48 hrs by SRB assay. Type of data set: functional. Conditions: MCF7, 48 h; for CC50: read-out: LC50 (the source's name). Summed up:
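MCF-7 cells grown in RPMI-1640 with 10% FCS at 37 °C, 5% CO2. Cells with >97% viability (trypan blue) seeded and grown one day, then exposed to several concentrations for 48 h, in triplicate. Fixed with TCA at 4 °C for 1 h, stained with 0.4% SRB, bound dye dissolved in 0.01 M Tris pH 10.4, OD read at 540 nm. GI50 obtained by regression; TGI and LC50 from Ti/Tz.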

Data set [2] is described as follows: (§1) Cytotoxicity against African green monkey Vero cells after 48 hrs by SRB assay. Type of data set: cell-based. Particulars: chlorocebus sabaeus, Vero cells. (In SRB staining, fixed cells bind dye roughly in proportion to their protein.)
The test system of data set [3] is Vero. The data set is described as §1. The data set is classed as cell-based. Particulars: chlorocebus sabaeus, vero, 48 h.
Data set [4] in a line: Antiinflammatory activity assessed as inhibition of heat-induced egg albumin denaturation at 1 mM after 15 mins relative to control. Type of data set: functional. Summed up: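 Egg albumin from fresh hen's egg (0.4 ml) in PBS pH 6.4 with test solution (1 mM), 10 ml total; water as control. Incubated 37±2 °C for 15 min, then heated 70 °C for 5 min. After cooling, absorbance read at 660 nm against vehicle blank. Diclofenac sodium 1 mM as reference. % inhibition of denaturation calculated from test and control absorbances.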

A short description of data set [5]: Antioxidant activity assessed as inhibition of DPPH radical generation at 1 mM after 30 mins relative to control. Type of data set: functional. Summed up:
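1 ml of compound (1 mM) mixed with 3.0 ml DPPH (0.5 mmol/L in methanol). Absorbance at 517 nm after 30 min at 37 °C. % scavenging = (A control − A sample)/A control × 100, with control being DPPH alone. Ascorbic acid as standard; mean of two replicates.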

Data set [6] can be described thus: Antioxidant activity assessed as inhibition of nitric oxide radical generation at 1 mM using sodium nitroprusside after 150 mins by Griess assay relative to control. The data set is classed as functional. Summed up: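 NO generated from 1 ml 10 mM sodium nitroprusside mixed with 1 ml of 1 mM compound in phosphate buffer (0.2 M, pH 7.4). Incubated 25 °C for 150 min, then mixed with 1.0 ml Griess reagent (1% sulphanilamide, 0.1% naphthylethylenediamine dichloride, 2% phosphoric acid). Absorbance read at 546 nm; % inhibition from control and sample absorbances. Ascorbic acid standard; mean of two replicates.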
(Nitrite, measured by Griess reagent, commonly stands in for NO production.)

Data set [7] in a line: Antioxidant activity assessed as inhibition of superoxide radical generation at 1 mM after 5 mins by NBT reduction assay relative to control. Type of data set: functional. Put shortly: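 1 ml NBT solution ([…]), 1 ml NADH ([…]) and 1 ml compound (1 mM) mixed, all in phosphate buffer pH 7.4. Reaction started with 1 ml PMS ([…]), then incubated 25 °C for 5 min. Absorbance at 560 nm against blank; % inhibition from control and sample absorbances. Ascorbic acid standard; mean of two replicates.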

Structures can show the parent of a compound that is named as a salt.

In data set [1], `COc1cc(/C(Cl)=C/C=C(\C#N)C(=O)c2c(C)[nH]c3ccccc23)cc(OC)c1OC` showed a GI50 below 0.1 µM. For the same compound, the TGI in data set [1] was 83.7 µM; in data set [3] it was 42.6 µM. Besides, the CC50 in data set [1] is above 100 µM. Growth in data set [2] was halved (GI50 at 48 h) at 12.4 µM. For the same compound, the LC50 in data set [3] came out at 68.3 µM. Besides, the inhibition is 80.7% in data set [4], 14.5% in data set [5], 74.2% in data set [6] and 58.2% in data set [7].

`COc1ccc(/C(Cl)=C/C=C(\C#N)C(=O)c2c[nH]c3ccccc23)cc1` registered a GI50 in data set [1] of 47.3 µM. In data set [1], this compound showed a TGI above 100 µM. Besides, in data set [1], the CC50 was above 100 µM. For the same compound, the inhibition in data set [4] is 80.2%; in data set [5], 23.4%; in data set [6] it was 76.9%; in data set [7], 61.3%.

For `O=C1O[C@H]([C@@H](O)CO)C(O)=C1O`, the inhibition in data set [5] turned out to be 44.2%; in data set [6], 42.6%; in data set [7], 74.1%.

In the case of `COc1ccc2[nH]cc(C(=O)/C(C#N)=C/C=C(\Cl)c3ccc(Br)cc3)c2c1`, it took 79.9 µM to inhibit growth in data set [1] by half (GI50). In data set [1], this compound registered a TGI above 100 µM. Further, the CC50 in data set [1] was above 100 µM. For the same compound, the inhibition in data set [4] stood at 88.1%; in data set [5], 40.8%; in data set [6], 76.7%; in data set [7] it was 54.5%.

Consider `COc1ccc(/C(Cl)=C/C=C(\C#N)C(=O)c2c[nH]c3ccc(OC)cc23)cc1`, for which, in data set [1], the GI50 was 87.1 µM. For the same compound, in data set [1], the TGI is above 100 µM. In addition, the CC50 in data set [1] was above 100 µM. In addition, the inhibition came out at 79.5% in data set [4], 16.7% in data set [5], 41.6% in data set [6] and 60.7% in data set [7].

With `COc1cccc2c1C(=O)c1c(O)c3c(c(O)c1C2=O)C[C@@](O)(C(=O)CO)C[C@@H]3O[C@H]1C[C@H](N)[C@H](O)[C@H](C)O1` [DOXORUBICIN HYDROCHLORIDE], in data set [1], the GI50 is below 0.1 µM, the TGI was 11 µM and the CC50 came to 97.1 µM. In data set [2], this compound had a GI50 at 48 h of 19 µM. Also, in data set [3], the LC50 turned out to be 52.6 µM and the TGI is above 10 µM.

Take `COc1cc(/C(Cl)=C/C=C(\C#N)C(=O)c2c[nH]c3ccc(Br)cc23)cc(OC)c1OC`: in data set [1], halving of growth (GI50) required 30.8 µM. Also, the TGI was found to be 96.5 µM in data set [1] and 22.1 µM in data set [3]. Further, the CC50 in data set [1] was above 100 µM. Moreover, in data set [2], the GI50 at 48 h was determined as 7.6 µM. Also, the LC50 in data set [3] was 41.5 µM. The inhibition in data set [4] amounted to 90.8%; in data set [5], 26.3%; in data set [6] it was 36.7%; in data set [7], 50%.

With `N#C/C(=C\C=C(/Cl)c1ccc(Br)cc1)C(=O)c1c[nH]c2ccc(Br)cc12`, in data set [1], the GI50 was above 100 µM. The total growth inhibition concentration (TGI) in data set [1] was above 100 µM. For the same compound, the CC50 in data set [1] was above 100 µM. In addition, the inhibition in data set [4] came out at 90.8%; in data set [5], 15.8%; in data set [6], 67.5%; in data set [7], 83.6%.

With `COc1ccc(/C(Cl)=C/C=C(\C#N)C(=O)c2c(C)[nH]c3ccccc23)cc1OC`, in data set [1], growth was halved (GI50) at 29.6 µM. In addition, the TGI in data set [1] came to 93 µM; in data set [3], 41.1 µM. The CC50 in data set [1] is above 100 µM. Growth in data set [2] was halved (GI50 at 48 h) at 11.8 µM. For the same compound, the LC50 in data set [3] was found to be 65.9 µM. The inhibition in data set [4] was determined as 79.8%; in data set [5] it was 22.4%; in data set [6] it was 75.8%; in data set [7], 66.4%.

On to `COc1ccc(/C(Cl)=C/C=C(\C#N)C(=O)c2c(C)[nH]c3ccccc23)cc1`, for which the GI50 in data set [1] was determined as 56.7 µM. In data set [1], this compound showed a TGI above 100 µM. The CC50 in data set [1] was above 100 µM. The inhibition in data set [4] turned out to be 83.1%; in data set [5] it was 34.2%; in data set [6], 74%; in data set [7] it was 63.1%.

The compound `COc1ccc(/C(Cl)=C/C=C(\C#N)C(=O)c2c[nH]c3ccc(Br)cc23)cc1` gave a GI50 in data set [1] of 80.3 µM. The compound also had a TGI in data set [1] above 100 µM. Moreover, the CC50 in data set [1] is above 100 µM. For the same compound, the inhibition in data set [4] was found to be 78.2%; in data set [5] it was 15.6%; in data set [6], 56.2%; in data set [7], 62.2%.

For `O=C(O)Cc1ccccc1Nc1c(Cl)cccc1Cl`, the inhibition in data set [4] was 90.2%.

Take `COc1cc(/C(Cl)=C/C=C(\C#N)C(=O)c2c[nH]c3ccccc23)cc(OC)c1OC`: the GI50 in data set [1] was 4 µM. Moreover, the values for the TGI in data set [1] and in data set [3] were 94.3 µM and 35.9 µM, respectively. Besides, the CC50 in data set [1] is above 100 µM. Also, halving of growth in data set [2] (GI50 at 48 h) required 16.2 µM. This compound gave a 50% lethal concentration (LC50) in data set [3] of 54.2 µM. Besides, the inhibition in data set [4] stood at 86.2%; in data set [5] it was 21.1%; in data set [6], 73.3%; in data set [7] it was 59.1%.

The compound `COc1ccc(/C(Cl)=C/C=C(\C#N)C(=O)c2c[nH]c3ccccc23)cc1OC` came in with a GI50 in data set [1] of 44.2 µM. In data set [1], this compound registered a TGI above 100 µM. Further, the CC50 in data set [1] is above 100 µM. The inhibition came to 85.3% in data set [4], 15.8% in data set [5], 75% in data set [6] and 63.6% in data set [7].

Compound `COc1ccc2[nH]cc(C(=O)/C(C#N)=C/C=C(\Cl)c3cc(OC)c(OC)c(OC)c3)c2c1` yielded a GI50 in data set [1] of 39.2 µM. Besides, the TGI in data set [1] is above 100 µM; in data set [3] it was 12.1 µM. Also, in data set [1], the CC50 was above 100 µM. Moreover, in data set [2], the concentration for 50% growth inhibition (GI50) at 48 h amounted to 9.5 µM. This compound registered an LC50 in data set [3] of 45.2 µM. Further, the inhibition came out at 84.4% in data set [4], 46% in data set [5], 68.3% in data set [6] and 50% in data set [7].

In data set [1], `COc1ccc(/C(Cl)=C/C=C(\C#N)C(=O)c2c[nH]c3ccc(Br)cc23)cc1OC` returned a GI50 of 31.9 µM. Moreover, the concentration for total growth inhibition (TGI) in data set [1] is above 100 µM; in data set [3], 38.4 µM. Moreover, in data set [1], the CC50 was above 100 µM. This compound yielded a GI50 at 48 h in data set [2] of 8.2 µM. In addition, the LC50 in data set [3] was found to be 51.8 µM. Besides, the inhibition is 21.1% in data set [4], 11.8% in data set [5], 57.5% in data set [6] and 80.9% in data set [7].

The compound `N#C/C(=C\C=C(/Cl)c1ccc(Br)cc1)C(=O)c1c[nH]c2ccccc12` came in with a concentration for 50% growth inhibition (GI50) in data set [1] of 72.5 µM. In addition, the TGI in data set [1] was 81.5 µM. Also, in data set [1], the CC50 was above 100 µM. For the same compound, the inhibition in data set [4] is 38.5%; in data set [5] it was 18.4%; in data set [6] it was 76.7%; in data set [7], 65.5%.

Turning to `COc1ccc2[nH]cc(C(=O)/C(C#N)=C/C=C(\Cl)c3ccc(OC)c(OC)c3)c2c1`, halving of growth in data set [1] (GI50) required 44.9 µM. This compound displayed a TGI in data set [1] above 100 µM. For the same compound, the CC50 in data set [1] is above 100 µM. Besides, the inhibition in data set [4] is 87.2%; in data set [5] it was 34.2%; in data set [6], 74.2%; in data set [7] it was 58.2%.

In data set [1], `Cc1[nH]c2ccccc2c1C(=O)/C(C#N)=C/C=C(\Cl)c1ccc(Br)cc1` showed a GI50 of 73.9 µM. The compound further gave a TGI in data set [1] of 73.8 µM. Further, the CC50 in data set [1] is above 100 µM. Besides, the inhibition was found to be 85.3% in data set [4], 15.8% in data set [5], 78.3% in data set [6] and 69.1% in data set [7].

The term GI50 denotes the concentration giving 50% growth inhibition. For orientation: TGI means the concentration at which net growth stops. For orientation: LC50 means the concentration that kills 50% of the test population. Broadly, the inhibition is the relative decrease from the control value, in per cent.

Values taken from ChEMBL document CHEMBL4004879, “Synthesis of extended conjugated indolyl chalcones as potent anti-breast cancer, anti-inflammatory and antioxidant agents” (Bioorg Med Chem Lett, 2017).
